As usually defined, the Ki is the equilibrium dissociation constant of an inhibitor or competing ligand from its target. What is called inhibition is the change of the read-out against control, counted positive when it falls. The term IC50 denotes the concentration at which inhibition is half-maximal. For orientation: logP means the decadic logarithm of the partition coefficient of the neutral form, usually between octanol and water. The ED50 is the dose at which the effect has come halfway, by size or by number of responders. For orientation: Cmax means the highest concentration seen after dosing. In general, AUC(0-inf) refers to the area under the concentration-time curve extrapolated to infinity. A word on the bioavailability: it is dose-corrected exposure relative to a reference, in per cent. By solubility is commonly meant how much of the substance goes into solution per volume.

The values that follow come from ChEMBL document CHEMBL4699658, “EST64454: a Highly Soluble σ Receptor Antagonist Clinical Candidate for Pain Management” (J Med Chem, 2020).

The structures appear in SMILES notation. In brackets after ≈: the same amount, converted by molar mass.

Series [1] deals with T1, Sigma non-opioid intracellular receptor 1 (Homo sapiens, UniProt Q99720). Kind of series: Displacement of [3H]-(+)-pentazocine from human sigma1 receptor expressed in HEK293 cell membranes incubated for 120 mins by liquid scintillation counting method. Also noted: species or system Cell membrane. A general note: In a radioligand displacement assay an active substance lowers the binding of a labelled ligand.
T1 sequence (Q99720 whole entry): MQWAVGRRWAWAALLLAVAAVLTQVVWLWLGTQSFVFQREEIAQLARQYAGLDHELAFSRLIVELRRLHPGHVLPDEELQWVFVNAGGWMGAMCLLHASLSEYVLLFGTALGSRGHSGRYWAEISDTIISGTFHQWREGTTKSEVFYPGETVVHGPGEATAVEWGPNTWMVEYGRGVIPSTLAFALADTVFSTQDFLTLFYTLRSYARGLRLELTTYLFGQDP

Series [2] in a line: Displacement of [3H]-DTG from sigma2 receptor in guinea pig brain membranes incubated for 120 mins by liquid scintillation counting method. It counts as cell membranes, Cavia porcellus, Cell membrane. A digest of the protocol:
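Guinea pig brain membranes (200 μg) incubated with 10 nM [³H]-DTG in 50 mM Tris-HCl pH 8, σ1R masked with 400 nM (+)-SKF10047, at 25 °C for 120 min. Nonspecific binding defined by 10 μM haloperidol. Filtration, three washes with ice-cold 50 mM Tris-HCl pH 7.4, scintillation counting. Ki given as mean of two determinations.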

For another series, the species on record is Cavia porcellus. Kind of series: Displacement of [3H]-DTG from sigma2 receptor in guinea pig brain membranes at 1 uM incubated for 120 mins by liquid scintillation counting method relative to control. The settings on record: Cell membrane.
The target of series [3] is Voltage-gated inwardly rectifying potassium channel KCNH2 (Homo sapiens, UniProt Q12809). Kind of series: Inhibition of human ERG expressed in CHO cells by patch clamp assay. It is filed as cell-based.
Voltage-gated inwardly rectifying potassium channel KCNH2, sequence (Q12809 whole entry): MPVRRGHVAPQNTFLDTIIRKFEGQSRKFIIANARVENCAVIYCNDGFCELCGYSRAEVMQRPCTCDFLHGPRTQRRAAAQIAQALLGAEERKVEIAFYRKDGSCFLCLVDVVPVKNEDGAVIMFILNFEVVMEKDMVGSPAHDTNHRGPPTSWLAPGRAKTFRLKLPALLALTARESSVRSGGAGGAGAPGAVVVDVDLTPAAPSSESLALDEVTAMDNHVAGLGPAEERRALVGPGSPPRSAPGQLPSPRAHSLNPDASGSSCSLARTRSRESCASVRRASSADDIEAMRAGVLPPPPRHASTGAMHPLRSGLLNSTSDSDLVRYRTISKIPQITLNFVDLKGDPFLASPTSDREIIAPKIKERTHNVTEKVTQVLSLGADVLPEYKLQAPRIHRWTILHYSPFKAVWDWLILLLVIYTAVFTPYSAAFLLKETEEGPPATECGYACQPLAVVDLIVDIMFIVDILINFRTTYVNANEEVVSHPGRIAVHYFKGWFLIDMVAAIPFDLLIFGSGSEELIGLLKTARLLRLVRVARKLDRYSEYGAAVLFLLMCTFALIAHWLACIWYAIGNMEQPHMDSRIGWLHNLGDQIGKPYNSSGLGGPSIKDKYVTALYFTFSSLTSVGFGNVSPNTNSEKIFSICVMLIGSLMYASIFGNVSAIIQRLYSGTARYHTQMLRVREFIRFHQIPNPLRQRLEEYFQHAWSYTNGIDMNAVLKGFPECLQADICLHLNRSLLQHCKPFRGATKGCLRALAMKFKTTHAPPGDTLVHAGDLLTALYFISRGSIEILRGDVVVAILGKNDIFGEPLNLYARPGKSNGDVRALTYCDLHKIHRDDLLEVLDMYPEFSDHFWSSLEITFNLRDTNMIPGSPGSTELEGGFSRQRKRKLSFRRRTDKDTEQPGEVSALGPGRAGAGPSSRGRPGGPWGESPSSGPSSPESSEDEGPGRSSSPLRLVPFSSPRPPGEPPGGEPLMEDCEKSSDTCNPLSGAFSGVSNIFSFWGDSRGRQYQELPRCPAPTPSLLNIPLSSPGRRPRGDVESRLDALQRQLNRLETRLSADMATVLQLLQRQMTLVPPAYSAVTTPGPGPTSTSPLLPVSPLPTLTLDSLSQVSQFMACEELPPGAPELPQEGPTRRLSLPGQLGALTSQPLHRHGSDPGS
Another series concerns HepG2. Kind of series: Toxicity in human HepG2 cells assessed as reduction in cell viability up to 100 uM by MTT assay. It counts as cell-based. The method in brief:
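HepG2 cells exposed to compound at up to 100 μM; viability read by MTT assay.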

Series [4] can be described thus: Lipophilicity, logP of compound. The settings on record: octanol/water. It is filed as physicochemical. A digest of the protocol: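 Log P determined by a pHmetric technique on a GlpKa or Sirius-T3 instrument.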
The nature of series [5]: Permeability in human Caco-2 cells. It is filed as ADME, cell-based. The settings on record: read-out: permeability. (In general: Caco-2 cells form a polarised layer with tight junctions and transporters.)
The nature of series [6]: Induction of CYP450 expression in human HepaRG cells at 50 uM. It is filed as ADME, cell-based. A digest of the protocol:
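HepaRG cells exposed to compound at concentrations up to 50 μM; CYP induction assessed.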

Series [7] in a line: Genotoxicity in Salmonella typhimurium by Ames test. It counts as toxicity. The settings on record: salmonella enterica subsp. enterica serovar typhimurium.
The subject of series [8] is Mus musculus. Kind of series: Analgesic activity in orally dosed mouse model of intraplantar capsaicin-induced mechanical hypersensitivity-induced pain assessed as reduction in mechanical hypersensitivity. Conditions: po; call rule not given here. It counts as functional.
The test system of series [9] is Mus musculus. The series is described as follows: Analgesic activity in orally dosed mouse model of […]-induced mechanical hypersensitivity-induced pain assessed as reduction in mechanical hypersensitivity at 80 mg/kg, po. It counts as functional. Also noted: scale not given: the % may be the effect or the level left.
Series [10] in a line: Cmax in CD1 mouse at 10 mg/kg, po by HPLC-MS/MS analysis. It counts as ADME, organism-based. Also noted: route oral, dose 10 mg/kg. Conditions: in vivo. The method in brief: (§1)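 Male CD1 mice (25−30 g), groups of 16, given 10 mg/kg orally in 0.5% hydroxypropyl methylcellulose or 1 mg/kg iv in saline. Blood drawn at several times (saphenous vein or intracardiac puncture) into heparinized tubes. Plasma spun at 4 °C, stored at −80 °C, protein-precipitated and assayed by HPLC-MS/MS. Parameters from noncompartmental analysis of concentration−time curves; clearance expressed as % liver blood flow.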

Series [11] is described as follows: Elimination half life in CD1 mouse at 10 mg/kg, po by HPLC-MS/MS analysis. The settings on record: in vivo, read-out: beta t1/2 (converted). It is filed as ADME, organism-based. A digest of the protocol:
as §1

Series [12] can be described thus: AUC (0 to infinity) in CD1 mouse at 10 mg/kg, po by HPLC-MS/MS analysis. It counts as ADME, organism-based. The arrangement: time infinity, route oral, dose 10 mg/kg. Conditions: in vivo. The method in brief:
as §1

Series [13] is described as follows: Clearance in CD1 mouse at 10 mg/kg, po by HPLC-MS/MS analysis relative to liver blood flow. It is filed as ADME, organism-based. Conditions: in vivo.
Series [14] can be described thus: Volume of distribution at steady state in CD1 mouse at 10 mg/kg, po by HPLC-MS/MS analysis. It is filed as ADME, organism-based. The settings on record: in vivo. A digest of the protocol: as §1
Series [15] is described as follows: Oral bioavailability in CD1 mouse at 10 mg/kg by HPLC-MS/MS analysis. It counts as ADME, organism-based. The settings on record: in vivo. The method in brief:
as §1

A short description of series [16]: Cmax in Wistar rat at 10 mg/kg, po by HPLC-MS/MS analysis. It is filed as ADME, organism-based. Also noted: route oral, dose 10 mg/kg. Conditions: in vivo. The method in brief:
(§2)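 Male Wistar rats (250−300 g), groups of two, dosed orally at 10 mg/kg in 0.5% hydroxypropyl methylcellulose or iv at 1 mg/kg in saline. Serial blood into heparinized tubes (saphenous vein or cardiac puncture). Plasma kept at −80 °C and measured by HPLC-MS/MS after protein precipitation. Noncompartmental analysis gave parameters; clearance given as % liver blood flow.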

Series [17] in a line: Elimination half life in Wistar rat at 10 mg/kg, po by HPLC-MS/MS analysis. It is filed as ADME, organism-based. The settings on record: in vivo, read-out: beta t1/2 (converted). The method in brief: as §2
Series [18] can be described thus: AUC (0 to infinity) in Wistar rat at 10 mg/kg, po by HPLC-MS/MS analysis. The arrangement: route oral, time infinity, dose 10 mg/kg. The settings on record: in vivo. It is filed as ADME, organism-based. The method in brief:
as §2

A short description of series [19]: Clearance in Wistar rat at 10 mg/kg, po by HPLC-MS/MS analysis relative to liver blood flow. It is filed as ADME, organism-based. The settings on record: in vivo.
Series [20] can be described thus: Volume of distribution at steady state in Wistar rat at 10 mg/kg, po by HPLC-MS/MS analysis. It is filed as ADME, organism-based. Conditions: in vivo. A digest of the protocol: as §2
Series [21] is described as follows: Oral bioavailability in Wistar rat at 10 mg/kg by HPLC-MS/MS analysis. It counts as ADME, organism-based. The settings on record: in vivo. A digest of the protocol: as §2
For series [22], the target named is T1, Sigma non-opioid intracellular receptor 1. Kind of series: Antagonist activity at human sigma1 receptor expressed in HEK293 cell membranes assessed as ratio of Ki without phenytoin/Ki with phenytoin by [3H]-(+)-pentazocine displacement assay. Conditions: Cell membrane, filed as antagonist.
Series [23] in a line: Aqueous solubility of compound. It is filed as physicochemical.
Series [24] in a line: Thermodynamic solubility in pH 2 buffer. It counts as physicochemical. Conditions: read-out: Therm_solubility.
Series [25] can be described thus: Thermodynamic solubility in pH 7.4 buffer. It counts as physicochemical. Conditions: read-out: Therm_solubility.

Take `Cc1cc(COCCN2CCOCC2)nn1C1CCCC1`: the Ki in series [1] was 240 nM; in [2] it was above 10000 nM.

As to `Cc1cc(COCCN2CCCCC2)nn1-c1ccc(Cl)c(Cl)c1`, the Ki in series [1] was determined as 2 nM; in [2] it was 28 nM.

In the case of `Clc1ccc(-n2ccc(COCCN3CCOCC3)n2)cc1Cl`, the Ki in series [1] came to 2 nM; in series [2] it was 137 nM.

Turning to `CC(=O)N1CCN(CCCOCc2cc(C)n(-c3ccc(Cl)c(Cl)c3)n2)CC1`, the Ki in [1] was 9 nM; in series [2], above 1000 nM. The compound further displayed an inhibition in the series filed under Cavia porcellus below 50%. For the same compound, 4080 nM corresponded to half-maximal inhibition in series [3] (IC50).

In the case of `CC(=O)N1CCN(CCOCc2cc(C)n(-c3ccc(F)c(F)c3)n2)CC1`, the figures for the Ki in series [1] and in [2] were 58 nM and above 10000 nM, respectively. In addition, the IC50 in [3] was above 10000 nM.

In series [2], `O=C(CCCN1CCC(O)(c2ccc(Cl)cc2)CC1)c1ccc(F)cc1` [HALOPERIDOL] gave a Ki of 22 nM.

In the case of `CC(=O)N1CCN(CCOCc2ccn(-c3ccc(F)c(F)c3)n2)CC1.Cl`, the Activity result is recorded as “Non-Toxic” in the series on HepG2, “Non-Toxic” in [6], “Non-Toxic” in series [7] and 95% in the series with Mus musculus [9]. The figures for the Ki in series [1] and in series [2] were 22 nM and above 10000 nM, respectively. This compound also had an IC50 in series [3] above 10000 nM. Moreover, the logP in series [4] came to 1.7. Moreover, in series [5], the Papp was 51.5 ×10⁻⁶ cm/s. Also, in the series with Mus musculus [8], the ED50 is 33 mg/kg. Also, the values for the Cmax in series [10] and in [16] were 771 ng/mL and 1180 ng/mL, respectively. Further, the half-life was 3.4 h in [11] and below 1 h in [17]. Further, the AUC(0-inf) in series [12] turned out to be 1430 ng·h/mL; in series [18], 2640 ng·h/mL. Further, the CL amounted to 89% in series [13] and 70% in series [19]. Besides, the Vdss in [14] amounted to 4.4 L/kg; in [20], 1.2 L/kg. Also, the bioavailability in series [15] came to 69%; in series [21], 60%. In addition, the Ratio Ki in series [22] came out at 0.9.

In the case of `Cc1cc(COCCN2CCCC2)nn1-c1ccc(Cl)c(Cl)c1`, the values for the Ki in [1] and in series [2] were 6 nM and 27 nM, respectively. This compound displayed an IC50 in [3] of 5120 nM.

With `Cc1cc(COCCN2C[C@@H](C)O[C@@H](C)C2)nn1-c1ccc(Cl)c(Cl)c1`, the Ki in [1] stood at 3 nM; in series [2], 180 nM.

`Cc1cc(CCCN2CCOCC2)nn1-c1ccc(Cl)c(Cl)c1`: the Ki is 5 nM in series [1] and 232 nM in series [2].

For the compound `Cc1cc(OCCN2CCOCC2)nn1-c1ccc2ccccc2c1`, in series [23], the concentration in solution (solubility) was 200 µg/mL (≈ 593 µM). The Ki in series [2] was above 1000 nM. The inhibition in the series filed under Cavia porcellus is below 50%. Also, the solubility thermodynamic in series [24] and in series [25] was 230 µg/mL (≈ 682 µM) throughout. Also, in the series on Mus musculus [9], the Activity came out at 54%. For the same compound, the results for the Cmax in series [10] and in series [16] were 622 ng/mL and 301 ng/mL, respectively. Besides, the results for the half-life in series [11] and in series [17] were 0.7 h and 1.2 h, respectively. Also, the AUC(0-inf) in series [12] was 958 ng·h/mL; in series [18] it was 428 ng·h/mL. Also, the figures for the CL in series [13] and in [19] were 65% and 109%, respectively. Further, the results for the Vdss in [14] and in series [20] were 2.2 L/kg and 2.9 L/kg, respectively. In addition, the bioavailability came out at 34% in series [15] and 15% in series [21].

As for `CC(=O)N1CCN(CCOCc2cc(C)n(-c3ccc(Cl)c(Cl)c3)n2)CC1`, the values for the Ki in [1] and in series [2] were 15 nM and above 1000 nM, respectively. In the series filed under Cavia porcellus, this compound displayed an inhibition below 50%. The IC50 in series [3] is above 10000 nM.

With `CC(C)=CCN1CC[C@]2(C)c3cc(O)ccc3C[C@H]1[C@H]2C` [(+)-PENTAZOCINE], in series [2], the Ki was found to be 719 nM.

Consider `Cc1cc(COCCN2CCOCC2)nn1-c1ccc2ccccc2c1`, for which the Ki in series [1] was 209 nM; in series [2] it was above 1000 nM. The inhibition in the series filed under Cavia porcellus was below 50%.

Regarding `Cc1cc(COCCN2CCOCC2)nn1-c1ccc(Cl)c(Cl)c1`, the Ki was 14 nM in series [1] and 399 nM in series [2].

The compound `Cc1cc(COCCN2CCNCC2)nn1-c1ccc(Cl)c(Cl)c1` yielded a Ki in series [1] of 278 nM.

Take `Cc1ccccc1NC(=N)Nc1ccccc1C` [DITOLYLGUANIDINE]: the affinity in series [2], expressed as Ki, was 23 nM.

Consider `Cc1cc(CCCCN2CCOCC2)nn1-c1ccc(Cl)c(Cl)c1`, for which the Ki in [1] was 9 nM; in series [2], 116 nM.
